Laboratory results taken from ChEMBL document CHEMBL1137743, “Synthesis, antimicrobial evaluation and QSAR study of some 3-hydroxypyridine-4-one and 3-hydroxypyran-4-one derivatives” (2009).
≈ marks a conversion by molar mass, not a printed value.

Experiments:
Escherichia coli = experiment: Antibacterial activity against Escherichia coli PTCC 1338 after 24 hrs by microplate alamar blue assay; format: functional; details: PTCC 1338, 24 h
How it was run: (§1)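 Bacteria from Persian type culture collection grown in Mueller–Hinton broth. Inoculum suspensions adjusted to 0.5 McFarland, final inoculum 1.5 ×10⁴. Compounds dissolved in DMSO, serially diluted twofold across the 8–512 range in 96-well plates, Alamar Blue added, sealed plates incubated 24 h at 37 °C. MIC is the lowest concentration preventing the blue-to-pink colour change. Ciprofloxacin was the reference drug.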

[1] = system: Salmonella enterica subsp. enterica; experiment: Antibacterial activity against Salmonella enteritidis PTCC 1091 after 24 hrs by microplate alamar blue assay; format: functional, Salmonella enterica subsp. enterica serovar Enteritidis; details: PTCC 1091, 24 h; how it was run: as §1
Pseudomonas aeruginosa = experiment: Antibacterial activity against Pseudomonas aeruginosa PTCC 1074 after 24 hrs by microplate alamar blue assay; format: functional; details: for MIC: Pseudomonas aeruginosa, PTCC 1074, 24 h; how it was run: as §1
Staphylococcus aureus = experiment: Antibacterial activity against Staphylococcus aureus PTCC 1337 after 24 hrs by microplate alamar blue assay; format: functional; details: for MIC: Staphylococcus aureus, PTCC 1337, 24 h; how it was run: as §1
Listeria monocytogenes = experiment: Antibacterial activity against Listeria monocytogenes PTCC 1165 after 24 hrs by microplate alamar blue assay; format: functional; details: PTCC 1165, 24 h; how it was run: as §1
Bacillus subtilis = experiment: Antibacterial activity against Bacillus subtilis PTCC 1023 after 24 hrs by microplate alamar blue assay; format: functional; details: PTCC 1023, 24 h; how it was run: as §1
Candida albicans = experiment: Antifungal activity against Candida albicans PTCC 5027 after 48 hrs by microplate alamar blue assay; format: functional; details: for MIC: Candida albicans, PTCC 5027, 48 h
How it was run: (§2)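 Fungi from Persian type culture collection, tested in RPMI 1640 buffered with MOPS at pH 7.0. Final inoculum 1.5 ×10⁵. Compounds in DMSO, twofold serial dilutions over 8–512 in 96-well plates with Alamar Blue, incubated 48 h at 25 °C. MIC is the lowest concentration blocking the blue-to-pink shift. Ketoconazole was the reference agent.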

Aspergillus niger = experiment: Antifungal activity against Aspergillus niger 5021 after 48 hrs by microplate alamar blue assay; format: functional; details: Aspergillus niger, 5021, 48 h; how it was run: as §2
Aspergillus flavus = experiment: Antifungal activity against Aspergillus flavus PTCC 5003 after 48 hrs by microplate alamar blue assay; format: functional; details: PTCC 5003, 48 h; how it was run: as §2

Row | MIC (Escherichia coli) | MIC [1] | MIC (Pseudomonas aeruginosa) | MIC (Staphylococcus aureus) | MIC (Listeria monocytogenes) | MIC (Bacillus subtilis) | MIC (Candida albicans) | MIC (Aspergillus niger) | MIC (Aspergillus flavus) | Compound | -logMIC (Pseudomonas aeruginosa) | -logMIC (Staphylococcus aureus) | -logMIC (Candida albicans)
1 | > 512 µg/mL | > 512 µg/mL | 256 µg/mL (≈ 2030 µM) | > 512 µg/mL | 512 µg/mL (≈ 4060 µM) | > 512 µg/mL | 128 µg/mL (≈ 1010 µM) | 512 µg/mL (≈ 4060 µM) | 512 µg/mL (≈ 4060 µM) | Cc1cc(=O)c(O)co1 | 3.59 | 3.59 | 3.89
2 | 128 µg/mL (≈ 636 µM) | 128 µg/mL (≈ 636 µM) | 512 µg/mL (≈ 2540 µM) | 128 µg/mL (≈ 636 µM) | 512 µg/mL (≈ 2540 µM) | 256 µg/mL (≈ 1270 µM) | > 512 µg/mL | > 512 µg/mL | > 512 µg/mL | Cc1c(O)c(=O)ccn1-c1ccccc1 | 3.29 | 3.89 | 3.29
3 | 512 µg/mL (≈ 2610 µM) | 256 µg/mL (≈ 1300 µM) | 256 µg/mL (≈ 1300 µM) | 512 µg/mL (≈ 2610 µM) | 512 µg/mL (≈ 2610 µM) | > 512 µg/mL | 512 µg/mL (≈ 2610 µM) | 512 µg/mL (≈ 2610 µM) | 512 µg/mL (≈ 2610 µM) | CCc1[nH]cc(CN(C)C)c(=O)c1O | 3.59 | 3.29 | 3.29
4 | – | – | – | – | – | – | – | – | – | Cc1cc(=O)c(OCc2ccccc2)c(CO)o1 | 3.59 | 3.59 | 3.89
5 | – | – | – | – | – | – | – | – | – | O=c1cc(CO)occ1OCc1ccccc1 | 3.89 | 3.59 | 3.89
6 | – | – | – | – | – | – | – | – | – | Cc1cc(=O)c(O)c(CO)o1 | 3.89 | 3.59 | 3.89
7 | 64 µg/mL (≈ 288 µM) | 16 µg/mL (≈ 72 µM) | 512 µg/mL (≈ 2300 µM) | 16 µg/mL (≈ 72 µM) | 64 µg/mL (≈ 288 µM) | 32 µg/mL (≈ 144 µM) | 128 µg/mL (≈ 576 µM) | 512 µg/mL (≈ 2300 µM) | > 512 µg/mL | Cc1[nH]cc(CN2CCCCC2)c(=O)c1O | 3.59 | 3.29 | –
8 | 512 µg/mL (≈ 2280 µM) | 512 µg/mL (≈ 2280 µM) | 256 µg/mL (≈ 1140 µM) | > 512 µg/mL | 512 µg/mL (≈ 2280 µM) | 512 µg/mL (≈ 2280 µM) | 512 µg/mL (≈ 2280 µM) | 512 µg/mL (≈ 2280 µM) | 512 µg/mL (≈ 2280 µM) | CCc1[nH]cc(CN(CC)CC)c(=O)c1O | 3.59 | 3.29 | 3.29
9 | 512 µg/mL (≈ 2360 µM) | 64 µg/mL (≈ 295 µM) | 512 µg/mL (≈ 2360 µM) | 16 µg/mL (≈ 73.7 µM) | > 512 µg/mL | > 512 µg/mL | 512 µg/mL (≈ 2360 µM) | 512 µg/mL (≈ 2360 µM) | 256 µg/mL (≈ 1180 µM) | Cc1c(O)c(=O)ccn1-c1cccc(O)c1 | 3.29 | 3.29 | 3.59
10 | – | – | – | – | – | – | – | – | – | Cc1cc(=O)c(OCc2ccccc2)c(C(=O)Nc2cccnc2)o1 | 3.89 | 3.59 | 4.49
11 | – | – | – | – | – | – | – | – | – | Cc1cc(=O)c(OCc2ccccc2)c(C(=O)Nc2cccc3ccccc23)o1 | 3.89 | 3.59 | 4.49
12 | – | – | – | – | – | – | – | – | – | Cc1cc(=O)c(O)c(C(=O)Nc2cccnc2)o1 | 3.89 | 4.19 | 3.89
13 | – | – | – | – | – | – | – | – | – | Cc1cc(=O)c(OCc2ccccc2)c(C=O)o1 | 3.89 | 4.19 | 3.89
14 | – | – | – | – | – | – | – | – | – | Cc1cc(=O)c(OCc2ccccc2)c(C(=O)O)o1 | 3.89 | 3.59 | 3.89
15 | 512 µg/mL (≈ 2170 µM) | 512 µg/mL (≈ 2170 µM) | 256 µg/mL (≈ 1080 µM) | > 512 µg/mL | > 512 µg/mL | 512 µg/mL (≈ 2170 µM) | 128 µg/mL (≈ 542 µM) | 512 µg/mL (≈ 2170 µM) | 256 µg/mL (≈ 1080 µM) | CCc1[nH]cc(CN2CCCCC2)c(=O)c1O | 3.59 | 3.29 | 3.29
16 | 512 µg/mL (≈ 2810 µM) | 512 µg/mL (≈ 2810 µM) | 256 µg/mL (≈ 1400 µM) | > 512 µg/mL | 512 µg/mL (≈ 2810 µM) | > 512 µg/mL | > 512 µg/mL | 512 µg/mL (≈ 2810 µM) | > 512 µg/mL | Cc1[nH]cc(CN(C)C)c(=O)c1O | 3.59 | 3.29 | –
17 | – | – | – | – | – | – | – | – | – | Cc1cc(=O)oc2cc(NC(=O)c3cc(=O)c(O)cn3C)ccc12 | 3.59 | 4.49 | 3.89
18 | – | – | – | – | – | – | – | – | – | Cc1cc(=O)oc2cc(NC(=O)c3cc(=O)c(OCc4ccccc4)co3)ccc12 | 3.59 | 3.89 | 3.89
19 | – | – | – | – | – | – | – | – | – | O=C(O)c1cc(=O)c(OCc2ccccc2)co1 | 3.89 | 3.59 | 3.89
20 | – | – | – | – | – | – | – | – | – | Cn1cc(OCc2ccccc2)c(=O)cc1C(=O)Nc1ccccc1 | 3.59 | 3.89 | 3.89
21 | – | – | – | – | – | – | – | – | – | Cn1cc(O)c(=O)cc1C(=O)Nc1ccccc1 | 3.89 | 4.8 | 3.89
22 | – | – | – | – | – | – | – | – | – | Cc1cc(=O)c(O)c(C(=O)Nc2cnc3ccccc3c2)o1 | 3.89 | 5.1 | –
23 | – | – | – | – | – | – | – | – | – | Cc1cc(=O)c(O)c(C(=O)Nc2cccc3ccccc23)o1 | 3.89 | 3.59 | 3.89
24 | 512 µg/mL (≈ 2430 µM) | 128 µg/mL (≈ 609 µM) | 256 µg/mL (≈ 1220 µM) | 512 µg/mL (≈ 2430 µM) | > 512 µg/mL | > 512 µg/mL | 512 µg/mL (≈ 2430 µM) | 512 µg/mL (≈ 2430 µM) | 512 µg/mL (≈ 2430 µM) | CCN(CC)Cc1c[nH]c(C)c(O)c1=O | 3.29 | 4.19 | 3.89
25 | – | – | – | – | – | – | – | – | – | Cc1cc(=O)oc2cc(NC(=O)c3cc(=O)c(OCc4ccccc4)cn3C)ccc12 | 3.89 | 3.59 | 3.89
26 | – | – | – | – | – | – | – | – | – | Cc1cc(=O)c(OCc2ccccc2)c(C(=O)Nc2cnc3ccccc3c2)o1 | 3.89 | 3.89 | 3.89
27 | – | – | – | – | – | – | – | – | – | O=C(Nc1ccccc1)c1cc(=O)c(OCc2ccccc2)co1 | 3.59 | 3.89 | 3.89
28 | 512 µg/mL (≈ 2830 µM) | 256 µg/mL (≈ 1410 µM) | 512 µg/mL (≈ 2830 µM) | 256 µg/mL (≈ 1410 µM) | > 512 µg/mL | 512 µg/mL (≈ 2830 µM) | 256 µg/mL (≈ 1410 µM) | 256 µg/mL (≈ 1410 µM) | 256 µg/mL (≈ 1410 µM) | CCCCn1ccc(=O)c(O)c1C | 3.29 | 3.89 | 3.59
29 | 128 µg/mL (≈ 766 µM) | 128 µg/mL (≈ 766 µM) | 512 µg/mL (≈ 3060 µM) | 16 µg/mL (≈ 95.7 µM) | 512 µg/mL (≈ 3060 µM) | 256 µg/mL (≈ 1530 µM) | 256 µg/mL (≈ 1530 µM) | 512 µg/mL (≈ 3060 µM) | 256 µg/mL (≈ 1530 µM) | CCCn1ccc(=O)c(O)c1C | 3.89 | 3.29 | 3.29
30 | – | – | – | – | – | – | – | – | – | O=c1cc(CO)occ1O [KOJIC ACID] | 3.89 | 3.59 | 3.89

Row | Compound | MIC (Escherichia coli) | MIC [1] | MIC (Pseudomonas aeruginosa) | MIC (Staphylococcus aureus) | MIC (Listeria monocytogenes) | MIC (Bacillus subtilis) | MIC (Candida albicans) | MIC (Aspergillus niger) | MIC (Aspergillus flavus) | -logMIC (Pseudomonas aeruginosa) | -logMIC (Staphylococcus aureus) | -logMIC (Candida albicans)
31 | O=c1cc(CCl)occ1O | > 512 µg/mL | > 512 µg/mL | > 512 µg/mL | > 512 µg/mL | > 512 µg/mL | > 512 µg/mL | 512 µg/mL (≈ 3190 µM) | 128 µg/mL (≈ 797 µM) | 16 µg/mL (≈ 99.7 µM) | 4.19 | 3.59 | 3.89
32 | O=C(O)c1cn(C2CC2)c2cc(N3CCNCC3)c(F)cc2c1=O [CIPROFLOXACIN] | – | 1 µg/mL (≈ 3.02 µM) | – | 0.5 µg/mL (≈ 1.51 µM) | 1 µg/mL (≈ 3.02 µM) | 0.06 µg/mL (≈ 0.181 µM) | – | – | – | – | – | –
33 | CC(=O)N1CCN(c2ccc(OCC3COC(Cn4ccnc4)(c4ccc(Cl)cc4Cl)O3)cc2)CC1 (stereo not given) [KETOCONAZOLE] | – | – | – | – | – | – | 2 µg/mL (≈ 3.76 µM) | 4 µg/mL (≈ 7.53 µM) | 8 µg/mL (≈ 15.1 µM) | – | – | –
